Test results as given in PMC5741288 (Pain Reports, 2016).

Tested on: dermal blood flow (flare)
Experiment: Topical capsaicin alone, flare response in anesthetized rats
Format: in vivo, Sprague Dawley rats
How it was run: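 Isoflurane-anaesthetised rats had clipped lower abdominal skin and an O-ring placed by a preliminary Doppler image. Capsaicin (0.1–3 mg) or vehicle (30% ethanol, Tween, sterile water) was pipetted into the ring. Dermal blood flow was scanned by laser Doppler imager every 15 min for 120 min. Change from baseline flux was computed every 15 min.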

## COc1cc(CNC(=O)CCCC/C=C/C(C)C)ccc1O [Capsaicin]
0.1 mg topical
  Flare response: did not produce any increase in flare
0.3 mg topical, peaked 30 minutes after application
  Flare response: transient increase in flare
1 mg topical, larger concentrations did not increase flare further
  Flare response: greatest amount of flare
